In brackets after ≈: the same amount, converted by molar mass.
Key:
Homo sapiens [1] = organism: Homo sapiens; test: Selectivity ratio of Ki for human OX1R expressed in CHOK1 cell membranes to Ki for human OX2R expressed in CHOK1 cell membranes; type: cell-based
Outline: (§1)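 Radioligand competition binding used membranes from CHO-K1 cells overexpressing human OX1R or OX2R. […] The selectivity ratio is OX1R Ki divided by OX2R Ki.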

[2] = molecular target: T1, Orexin/Hypocretin receptor type 1 (Homo sapiens, UniProt O43613); test: Antagonist activity at human OX1R expressed in CHOK1 cells assessed as reduction in orexin A-induced calcium flux preincubated followed by orexin A addition by FLIPR assays; type: functional, cell-based
T1 sequence (O43613 whole entry): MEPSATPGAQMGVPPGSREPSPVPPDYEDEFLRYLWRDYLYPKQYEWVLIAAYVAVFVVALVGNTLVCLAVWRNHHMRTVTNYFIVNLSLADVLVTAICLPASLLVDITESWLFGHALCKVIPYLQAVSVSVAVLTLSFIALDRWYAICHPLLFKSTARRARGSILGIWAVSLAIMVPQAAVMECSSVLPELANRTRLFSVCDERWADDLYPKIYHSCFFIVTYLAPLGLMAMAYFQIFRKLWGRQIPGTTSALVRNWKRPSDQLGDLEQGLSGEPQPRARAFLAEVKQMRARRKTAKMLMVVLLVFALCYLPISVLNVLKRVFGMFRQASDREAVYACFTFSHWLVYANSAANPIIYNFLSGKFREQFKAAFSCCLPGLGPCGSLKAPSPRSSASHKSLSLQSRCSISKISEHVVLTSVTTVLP

Homo sapiens [3] = organism: Homo sapiens; test: Selectivity ratio of IC50 for human OX1R expressed in CHOK1 cells to IC50 for human OX2R expressed in CHOK1 cells by FLIPR assay; type: cell-based
[4] = Time-dependent inhibition of CYP450 (unknown origin); type: ADME; conditions: human
Orexin receptor type 2 [5] = molecular target: T2, Orexin receptor type 2 (Homo sapiens, UniProt O43614); test: Displacement of [3H](S)-N-(2-(1H-pyrrol-1-yl)phenyl)-1-(2-(1-methyl-1H-benzo[d]imidazol-2-ylthio)acetyl)pyrrolidine-2-carboxamide from human OX2R expressed in CHOK1 cell membranes; outline: as §1
T2 sequence (O43614 whole entry): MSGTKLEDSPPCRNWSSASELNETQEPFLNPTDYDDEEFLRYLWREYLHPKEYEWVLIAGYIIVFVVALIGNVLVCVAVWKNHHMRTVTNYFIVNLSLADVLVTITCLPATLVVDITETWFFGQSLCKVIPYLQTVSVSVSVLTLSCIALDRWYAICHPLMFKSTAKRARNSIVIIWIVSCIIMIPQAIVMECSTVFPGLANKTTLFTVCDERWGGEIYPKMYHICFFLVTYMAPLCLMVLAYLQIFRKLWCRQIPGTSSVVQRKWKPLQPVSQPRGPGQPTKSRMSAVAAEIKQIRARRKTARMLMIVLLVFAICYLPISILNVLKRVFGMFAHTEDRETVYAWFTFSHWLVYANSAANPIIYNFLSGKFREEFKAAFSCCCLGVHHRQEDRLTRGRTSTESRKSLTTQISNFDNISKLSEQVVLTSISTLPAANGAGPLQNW

[6] = molecular target: T1, Orexin/Hypocretin receptor type 1; test: Displacement of [3H](S)-N-(biphenyl-2-yl)-1-(2-(1-methyl-1H-benzo[d]imidazol-2-ylthio)acetyl)pyrrolidine-2-carboxamide from human OX1R expressed in CHOK1 cell membranes
Outline: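 Radioligand competition binding used membranes from CHO-K1 cells overexpressing human OX1R or OX2R. The selectivity ratio is OX1R Ki divided by OX2R Ki.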

Orexin receptor type 2 [7] = molecular target: T2, Orexin receptor type 2; test: Antagonist activity at human OX2R expressed in CHOK1 cells assessed as reduction in orexin A-induced calcium flux preincubated followed by orexin A addition by FLIPR assays; type: functional, cell-based
[8] = molecular target: T3, Nuclear receptor subfamily 1 group I member 2 (Homo sapiens, UniProt O75469); test: Inhibition of PXR (unknown origin); type: ADME
T3 sequence (O75469 whole entry): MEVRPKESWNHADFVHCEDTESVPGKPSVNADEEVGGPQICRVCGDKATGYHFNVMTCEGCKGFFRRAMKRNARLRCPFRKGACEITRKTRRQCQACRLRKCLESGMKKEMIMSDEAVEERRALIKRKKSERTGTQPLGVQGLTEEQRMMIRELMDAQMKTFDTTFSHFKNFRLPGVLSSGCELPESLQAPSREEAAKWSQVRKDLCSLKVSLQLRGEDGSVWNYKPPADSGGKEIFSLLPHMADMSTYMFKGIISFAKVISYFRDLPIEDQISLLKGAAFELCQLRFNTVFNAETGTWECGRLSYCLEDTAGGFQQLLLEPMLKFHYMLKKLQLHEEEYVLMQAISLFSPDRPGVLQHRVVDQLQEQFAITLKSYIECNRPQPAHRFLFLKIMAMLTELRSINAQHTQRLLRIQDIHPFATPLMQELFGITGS

[9] = Solubility of the compound in pH 1.8 SGF at 0.1 mg/ml after 15 mins by reverse-phase chromatography; type: physicochemical; conditions: simulated gastric fluid (SGF)
Outline: (§2)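 Compound at […] was stirred at 80 rpm in SGF (0.01 N HCl, 0.9 wt.% NaCl, pH 1.8) or FASSIF (3 mM sodium taurocholate, 0.75 mM lecithin, 100 mM NaCl, NaOH/NaH₂PO₄, pH 6.5). It was then centrifuged at 14k rpm for 15 min.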

[10] = Solubility of the compound in pH 6.5 FASSIF at 0.1 mg/ml after 15 mins by reverse-phase chromatography; type: physicochemical; conditions: fasted state simulated intestinal fluid (FaSSIF); outline: as §2

| Compound | Ratio Ki (Homo sapiens [1]) | IC50 [2] | Ratio IC50 (Homo sapiens [3]) | TDI [4] | Ki (Orexin receptor type 2 [5]) | Ki [6] | IC50 (Orexin receptor type 2 [7]) | inhibition (INH) [8] | solubility at 0.25 h [9] | solubility at 0.25 h [10] |
| --- | --- | --- | --- | --- | --- | --- | --- | --- | --- | --- |
| COc1ccc(C(=O)N2C[C@H](Oc3nccc(C#N)c3C)CC[C@H]2C)c(SC)n1 | 1260 | > 10000 nM | > 455 | Active | – | – | – | – | – | – |
| CC(=O)Nc1cc(C(=O)N2C[C@H](Oc3nccc(C#N)c3C)CC[C@H]2C)c(-c2ccccc2)cn1 | 14 | 71 nM | 2 | – | 0.7 nM | 10 nM | 38 nM | – | – | – |
| Cc1c(C#N)ccnc1O[C@@H]1CC[C@@H](C)N(C(=O)c2cccnc2-c2ccccc2)C1 | 434 | 4670 nM | 180 | – | – | – | – | – | – | – |
| C[C@@H]1CC[C@@H](Nc2cc(C#N)ccn2)CN1C(=O)c1ccccc1-n1nccn1 | 319 | 1740 nM | 60 | – | 0.9 nM | 287 nM | – | – | – | – |
| COc1ccc(C(=O)N2C[C@H](Oc3nccc(C#N)c3C)CC[C@H]2C)c(-n2nccn2)c1 | – | – | – | – | – | – | – | Active | – | – |
| CC(=O)Nc1ccc(-c2ccccc2)c(C(=O)N2C[C@H](Oc3nccc(C#N)c3C)CC[C@H]2C)n1 | 20 | 74 nM | 2 | – | 0.6 nM | 12 nM | 38 nM | – | – | – |
| Cc1c(C#N)ccnc1O[C@@H]1CC[C@@H](C)N(C(=O)c2ccccc2N2CCCC2)C1 | 232 | 3100 nM | 107 | Active | – | – | – | – | – | – |
| COC(=O)c1c(C#N)ccnc1O[C@@H]1CC[C@@H](C)N(C(=O)c2ccccc2-n2nccn2)C1 | 112 | – | 39 | – | 0.5 nM | – | – | – | – | – |
| Cc1c(C#N)ccnc1O[C@@H]1CC[C@@H](C)N(C(=O)c2ccc(Br)nc2-n2nccn2)C1 | 326 | > 10000 nM | > 345 | – | – | – | – | – | – | – |
| C[C@@H]1CC[C@@H](Sc2cc(C#N)ccn2)CN1C(=O)c1ccccc1-n1nccn1 | 191 | – | 109 | – | 1.7 nM | 324 nM | 13 nM | – | – | – |
| COc1ccc(C(=O)N2C[C@H](Oc3nccc(C#N)c3C)CC[C@H]2C)c(-n2nccn2)n1 | 1190 | 5930 nM | 282 | – | – | – | – | Active | – | – |
| Cc1c(C#N)ccnc1O[C@@H]1CC[C@@H](C)N(C(=O)c2ccccc2-n2ncnn2)C1 | 358 | 4590 nM | 596 | – | – | – | – | – | – | – |
| COC(=O)c1ccnc(O[C@@H]2CC[C@@H](C)N(C(=O)c3ccccc3-n3nccn3)C2)c1 | 80 | – | 82 | – | – | – | – | – | – | – |
| CCOc1ccccc1C(=O)N1C[C@H](Oc2nccc(C#N)c2C)CC[C@H]1C | 849 | 2100 nM | 350 | – | – | – | – | Active | – | – |
| COC(=O)c1cccnc1S[C@@H]1CC[C@@H](C)N(C(=O)c2ccccc2-n2nccn2)C1 | 8 | – | 2 | – | 0.8 nM | 6.3 nM | – | – | – | – |
| COc1ccc(C(=O)N2C[C@H](Oc3nccc(C#N)c3C)CC[C@H]2C)c(C2CC2)n1 | – | – | – | Active | – | – | – | – | – | – |
| Cc1c(C#N)ccnc1O[C@@H]1CC[C@@H](C)N(C(=O)c2ccccc2-n2nccn2)C1 | 285 | 996 nM | 125 | – | – | – | – | – | – | – |
| COC(=O)c1cccnc1N[C@@H]1CC[C@@H](C)N(C(=O)c2ccccc2-n2nccn2)C1 | 30 | 69 nM | 2 | – | 0.4 nM | 12 nM | – | – | – | – |
| C[C@@H]1CC[C@@H](Oc2cc(C#N)ccn2)CN1C(=O)c1ccccc1-c1ncccn1 | 438 | – | 175 | – | – | 569 nM | – | – | 680 µg/mL (≈ 1700 µM) | 660 µg/mL (≈ 1650 µM) |
| Cc1c(C#N)ccnc1O[C@@H]1CC[C@@H](C)N(C(=O)c2ccccc2C(F)(F)F)C1 | 373 | 4960 nM | 236 | – | – | – | – | – | – | – |
| Cc1c(C#N)ccnc1O[C@@H]1CC[C@@H](C)N(C(=O)c2ccccc2C2CC2)C1 | 741 | 1740 nM | 193 | – | – | – | – | – | – | – |
| C[C@@H]1CC[C@@H](Oc2nccc3c2C(=O)OC3(C)C)CN1C(=O)c1ccccc1-n1nccn1 | 379 | – | 414 | – | 2.2 nM | 834 nM | – | – | – | – |
| COC(=O)c1cccnc1O[C@@H]1CC[C@@H](C)N(C(=O)c2ccccc2-n2nccn2)C1 | 26 | 309 nM | 9 | – | 2.5 nM | 66 nM | 35 nM | – | – | – |

Reference: ChEMBL document CHEMBL3997828, “Investigation of orexin-2 selective receptor antagonists: Structural modifications resulting in dual orexin receptor antagonists” (Bioorg Med Chem Lett, 2017)
